Values after ≈ are worked out from the molar mass of the structure shown.
Key:
[1] = system: Measles morbillivirus; experiment: Antiviral activity against Measles virus Alaska infected african green monkey Vero cells expressing human SLAM assessed as decrease in virus-induced cytopathic effect; type: functional, organism-based
[2] = Solubility of the compound at pH 7.4 by nephelometric analysis; type: physicochemical; settings: buffer
Outline: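 Aqueous solubility was measured by nephelometry in buffer at pH 7.4.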

[3] = system: Vero; experiment: Cytotoxicity against african green monkey Vero cells after 24 hrs by MTT assay; type: cell-based; settings: chlorocebus sabaeus
[4] = system: Rattus norvegicus; experiment: Ratio of AUC for ERDRP-00519 to AUC for AS-136a in Sprague-Dawley rat at 10 to 50 mg/kg; type: ADME, organism-based; design: dose 10-50 mg/kg; settings: in vivo
[5] = system: Rattus norvegicus; experiment: Oral bioavailability in Sprague-Dawley rat at 10 mg/kg; type: ADME, organism-based; settings: in vivo
Outline: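 Rats were dosed 2 mg/kg i.v. and 10 mg/kg p.o., and oral bioavailability F was derived by comparing the two routes.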

[6] = system: Caco-2; experiment: Efflux ratio of permeability in human Caco2 cells; type: ADME, cell-based
Outline: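 Caco-2 bidirectional permeability assay, with efflux ratio calculated from the two transport directions.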

[7] = AUC (0 to infinity) in Sprague-Dawley rat at 10 mg/kg, po; type: ADME, organism-based; design: time infinity, dose 10 mg/kg, route oral; settings: plasma
Outline: (§1)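 Oral gavage at 10 and 50 mg/kg to Sprague-Dawley rats, given as a suspension in PEG200/0.5% methylcellulose (10/90), n = 4 per group. Plasma concentration was followed over time, and PK parameters were estimated by non-compartmental analysis.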

[8] = system: Measles morbillivirus; experiment: Antiviral activity against Measles virus Alaska infected african green monkey Vero cells expressing human SLAM assessed as decrease in viral titer at EC50 of cytopathic inhibition; type: functional, organism-based
[9] = system: Rattus norvegicus; experiment: Ratio of Cmax for ERDRP-00519 to Cmax for AS-136a in Sprague-Dawley rat at 10 to 50 mg/kg; type: ADME, organism-based; design: dose 10-50 mg/kg; settings: in vivo
[10] = system: Measles morbillivirus; experiment: Inhibition of Measles virus RdRp expressed in baby hamster BSR-T7/5 cells by firefly luciferase mini replicon assay; type: cell-based
Outline: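 BSR-T7/5 cells were transfected with plasmids encoding MeV L, N and P plus a firefly luciferase minigenome reporter, then incubated with a range of inhibitor concentrations or vehicle. Luciferase activity in cell lysates was read 36 h post-transfection relative to vehicle, and dose-response curves were built; three experiments.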

[11] = Cmax in Sprague-Dawley rat at 10 mg/kg, po; type: ADME, organism-based; design: dose 10 mg/kg, route oral; settings: in vivo; outline: as §1
[12] = Half life in Sprague-Dawley rat at 50 mg/kg, po; type: ADME, organism-based; design: dose 50 mg/kg, route oral; settings: in vivo; outline: as §1
[13] = Metabolic stability of the compound in human liver S9 fractions assessed as compound remaining after 1 hr; type: ADME, subcellular, S9 fraction; settings: read-out: Stability
Outline: (§2)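 Compound incubated one hour in liver S9 fraction, with the percentage of parent compound remaining as the readout.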

[14] = Cmax in Sprague-Dawley rat at 50 mg/kg, po; type: ADME, organism-based; design: dose 50 mg/kg, route oral; settings: in vivo; outline: as §1
[15] = AUC (0 to infinity) in Sprague-Dawley rat at 50 mg/kg, po; type: ADME, organism-based; design: time infinity, dose 50 mg/kg, route oral; settings: plasma; outline: as §1
[16] = Half life in Sprague-Dawley rat at 10 mg/kg, po; type: ADME, organism-based; design: dose 10 mg/kg, route oral; settings: in vivo; outline: as §1
[17] = AUC (0 to t) in Sprague-Dawley rat at 50 mg/kg, po; type: ADME, organism-based; design: dose 50 mg/kg, route oral; settings: plasma; outline: as §1
[18] = AUC (0 to t) in Sprague-Dawley rat at 10 mg/kg, po; type: ADME, organism-based; design: dose 10 mg/kg, route oral; settings: plasma; outline: as §1
[19] = Tmax in Sprague-Dawley rat at 10 mg/kg, po; type: ADME, organism-based; design: dose 10 mg/kg, route oral; settings: in vivo; outline: as §1
[20] = Tmax in Sprague-Dawley rat at 50 mg/kg, po; type: ADME, organism-based; design: dose 50 mg/kg, route oral; settings: in vivo; outline: as §1
[21] = Metabolic stability of the compound in mouse liver S9 fractions assessed as compound remaining after 1 hr; type: ADME, subcellular, S9 fraction; settings: read-out: Stability; outline: as §2

Row | Structure (SMILES) | EC50 [1] | solubility kinetic [2] | other results
1 | Cn1nc(C(F)(F)F)cc1C(=O)Nc1ccc(S(=O)(=O)N2CCCCC2/C=C/CO)cc1 (configuration not stated) | 3.7 µM |  | 
2 | COCOCC1CCCCN1S(=O)(=O)c1ccc(NC(=O)c2cc(C(F)(F)F)nn2C)cc1 (configuration not stated) | 1.5 µM |  | 
3 | Cn1nc(C(F)(F)F)cc1C(=O)Nc1ccc(S(=O)(=O)c2ccccc2CO)cc1 | 3.5 µM | 46 µg/mL (≈ 105 µM) | CC50 [3]: > 75 µM
4 | Cn1nc(C(F)(F)F)cc1C(=O)Nc1ccc(S(=O)(=O)N2CCCC[C@H]2CCN2CCOCC2)cc1 | 2.5 µM | 60 µg/mL (≈ 113 µM) | CC50 [3]: > 75 µM; Ratio [4]: 10; F [5]: 39%; Ratio [6]: 2.6; AUC(0-inf) [7]: 818 ng·h/mL; EC50 [8]: 0.06 µM; Ratio [9]: 10; inhibition [10]: Dose-dependent effect; Cmax [11]: 195 ng/mL; half-life [12]: 6.5 h; remaining at 1 h [13]: 24%; Cmax [14]: 823 ng/mL; AUC(0-inf) [15]: 7860 ng·h/mL; half-life [16]: 2.2 h; AUC(0-t) [17]: 3520 ng·h/mL; AUC(0-t) [18]: 683 ng·h/mL; Tmax [19]: 1.1 h; Tmax [20]: 1.5 h
5 | CCOC(=O)COCC1CCCCN1S(=O)(=O)c1ccc(NC(=O)c2cc(C(F)(F)F)nn2C)cc1 (configuration not stated) | 25 µM |  | 
6 | CCOC(=O)CCC1CCCCN1S(=O)(=O)c1ccc(NC(=O)c2cc(C(F)(F)F)nn2C)cc1 (configuration not stated) | 6.7 µM |  | 
7 | CCOC(=O)/C=C/C1CCCCN1S(=O)(=O)c1ccc(NC(=O)c2cc(C(F)(F)F)nn2C)cc1 (configuration not stated) | 6.8 µM |  | 
8 | Cn1nc(C(F)(F)F)cc1C(=O)Nc1ccc(S(=O)(=O)N2CCCCC2CCO)cc1 (configuration not stated) | 2.7 µM | 62 µg/mL (≈ 135 µM) | CC50 [3]: > 75 µM; EC50 [8]: 0.1 µM
9 | Cn1nc(C(F)(F)F)cc1C(=O)Nc1ccc(S(=O)(=O)N2CCCC[C@H]2CCO)cc1 | 3.1 µM |  | 
10 | CC(=O)NCC1CCCCN1S(=O)(=O)c1ccc(NC(=O)c2cc(C(F)(F)F)nn2C)cc1 (configuration not stated) | 14 µM |  | 
11 | Cn1nc(C(F)(F)F)cc1C(=O)Nc1ccc(S(=O)(=O)N2CCCC[C@@H]2CCO)cc1 | 8.3 µM |  | 
12 | Cn1nc(C(F)(F)F)cc1C(=O)Nc1ccc(S(=O)(=O)c2ccccc2O)cc1 | 4.5 µM | 67 µg/mL (≈ 158 µM) | 
13 | Cn1nc(C(F)(F)F)cc1C(=O)Nc1ccc(S(=O)(=O)N2CCCCC2CN)cc1 (configuration not stated) | 55 µM |  | 
14 | COc1ccccc1S(=O)(=O)c1ccc(NC(=O)c2cc(C(F)(F)F)nn2C)cc1 | 3.1 µM | < 15 µg/mL | CC50 [3]: > 75 µM
15 | Cn1nc(C(F)(F)F)cc1C(=O)Nc1ccc(S(=O)(=O)N2CCCCC2CN2CCOCC2)cc1 (configuration not stated) | 9.3 µM |  | 
16 | C=Cc1ccccc1S(=O)(=O)c1ccc(NC(=O)c2cc(C(F)(F)F)nn2C)cc1 | > 50 µM |  | 
17 | Cn1nc(C(F)(F)F)cc1C(=O)Nc1ccc(S(=O)(=O)c2ccccc2)cc1 | 2.8 µM | 22 µg/mL (≈ 53.7 µM) | CC50 [3]: > 75 µM; EC50 [8]: 0.09 µM
18 | Cn1nc(C(F)(F)F)cc1C(=O)Nc1ccc(S(=O)(=O)N2CCCCC2CO)cc1 (configuration not stated) | 2.8 µM | 61 µg/mL (≈ 137 µM) | CC50 [3]: > 75 µM
19 | Cn1nc(C(F)(F)F)cc1C(=O)Nc1ccc(S(=O)(=O)N2CCCCC2CCN2CCOCC2)cc1 (configuration not stated) | 4.6 µM | 55 µg/mL (≈ 104 µM) | 
20 | Cn1nc(C(F)(F)F)cc1C(=O)Nc1ccc(S(=O)(=O)N2CCCCC2CCCO)cc1 (configuration not stated) | 2.7 µM |  | 
21 | CC(=O)Oc1ccccc1S(=O)(=O)c1ccc(NC(=O)c2cc(C(F)(F)F)nn2C)cc1 | 4.5 µM |  | 
22 | COCOCC1CCCN(S(=O)(=O)c2ccc(NC(=O)c3cc(C(F)(F)F)nn3C)cc2)C1 (configuration not stated) | 3.8 µM |  | 
23 | Cn1nc(C(F)(F)F)cc1C(=O)Nc1ccc(S(=O)(=O)N2CCCCC2CN=[N+]=[N-])cc1 (configuration not stated) | 1.5 µM |  | 
24 | COCOCC1CCN(S(=O)(=O)c2ccc(NC(=O)c3cc(C(F)(F)F)nn3C)cc2)CC1 | 16 µM |  | 
25 | CN(C)CC1CCCCN1S(=O)(=O)c1ccc(NC(=O)c2cc(C(F)(F)F)nn2C)cc1 (configuration not stated) | > 150 µM |  | 
26 | Cn1nc(C(F)(F)F)cc1C(=O)Nc1ccc(S(=O)(=O)N2CCCCC2)cc1 | 2 µM | < 15 µg/mL | CC50 [3]: > 75 µM; Ratio [6]: 1.1; inhibition [10]: Dose-dependent effect; remaining at 1 h [13]: 69%; remaining at 1 h [21]: 79%
27 | Cn1nc(C(F)(F)F)cc1C(=O)Nc1ccc(S(=O)(=O)c2ccccc2CN2CCOCC2)cc1 | > 75 µM |  | 
28 | Cn1nc(C(F)(F)F)cc1C(=O)Nc1ccc(S(=O)(=O)N2CCCCC2COCCO)cc1 (configuration not stated) | 8.3 µM |  | 
